Results taken from ChEMBL document CHEMBL4316634, “Immunomodulatory Biscembranoids and Assignment of Their Relative and Absolute Configurations: Data Set Modulation in the Density Functional Theory/Nuclear Magnetic Resonance Approach” (J Nat Prod, 2019).
Active and inactive are the calls of the source. The calls are words filed in the database; no cut-off is given here.

Key:
[1] = system: Splenocyte; assay: Cytotoxicity in C57BL/6 mouse splenocytes assessed as effect on cell viability at 3 uM by FACScan flow cytometry; format: cell-based
How it was run: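 Splenocytes at 2 × 10^6 cell/mL from C57BL/6 mice exposed to compounds at 3 μM for 24 h, with Con A (5 μg/mL) as positive control. Cells were then collected, washed in PBS and read at once by flow cytometry for apoptosis.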

[2] = system: Splenocyte; assay: Immunomodulatory activity in C57BL/6 mouse splenocytes assessed as reduction in CD4+/CD8+ cells ratio at 3 uM incubated for 24 hrs by flow cytometric analysis; format: functional, cell-based
How it was run: (§1)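 C57BL/6 splenocytes given compounds at 3 μM for 24 h under Con A-induced activation, with Con A (5 μg/mL) as positive control. Cells were stained with PE-CD3, FITC-CD4 and Percp/cy5.5-CD8. CD3+, CD4+ and CD8+ percentages were measured by flow cytometry, and the CD4+/CD8+ ratio was derived from them. Values are mean ± SD, n = 3.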

[3] = system: Splenocyte; assay: Immunomodulatory activity in C57BL/6 mouse splenocytes assessed as increase in CD4+/CD8+ cells ratio at 3 uM incubated for 24 hrs by flow cytometric analysis; format: functional, cell-based; how it was run: as §1
[4] = system: Splenocyte; assay: Immunomodulatory activity in C57BL/6 mouse splenocytes assessed as induction of CD3+ T cells proliferation at 3 uM incubated for 24 hrs by flow cytometric analysis; format: functional, cell-based; how it was run: as §1

SMILES: CC1=C2CCC3=CCC[C@@](C)(OC3=O)[C@@H](O)CC/C(C)=C/[C@@H]2[C@]23CC(=O)C[C@@H](C)CC/C=C(\C)CC(=O)[C@@H](C(C)C)[C@H](OC2=O)[C@@H]3C1
- Activity [1]: Non-Toxic

SMILES: CC(=O)O[C@H]1C/C(C)=C/CC/C(C)=C\C(=O)C[C@@]23C(=O)O[C@@H]([C@@H]1C(C)C)[C@@H]2CC(C)=C1CCC2=CCC[C@@](C)(OC2=O)[C@@H](O)CC/C(C)=C\[C@@H]13
- Activity [1]: Non-Toxic
- Activity [2]: Active

SMILES: CC(=O)O[C@H]1C/C(C)=C/CC[C@H](C)CC(=O)C[C@@]23C(=O)O[C@@H]([C@@H]1C(C)C)[C@@H]2CC(C)=C1CCC2=CCC[C@@](C)(OC2=O)[C@@H](O)CC/C(C)=C\[C@@H]13
- Activity [1]: Non-Toxic

SMILES: CC(=O)O[C@H]1C/C(C)=C/CC/C(C)=C/C(=O)C[C@@]23C(=O)O[C@@H]([C@@H]1C(C)C)[C@@H]2CC(C)=C1CCC2=CCC[C@@](C)(OC2=O)[C@@H](O)CC/C(C)=C/[C@@H]13
- Activity [1]: Non-Toxic
- Activity [3]: Active
- Activity [4]: Active

SMILES: CC(=O)O[C@H]1C/C(C)=C/C/C=C(/C)CC(=O)C[C@@]23C(=O)O[C@@H]([C@@H]1C(C)C)[C@@H]2CC(C)=C1CCC2=CCC[C@@](C)(OC2=O)[C@@H](O)CC/C(C)=C/[C@@H]13
- Activity [1]: Non-Toxic
- Activity [4]: Active

SMILES: CC(=O)O[C@H]1C/C(C)=C/CC[C@H](C)CC(=O)C[C@@]23C(=O)O[C@@H]([C@@H]1C(C)C)[C@@H]2CC(C)=C1CCC2=CCC[C@@](C)(OC2=O)[C@@H](O)CC/C(C)=C/[C@@H]13
- Activity [1]: Non-Toxic
- Activity [3]: Active

SMILES: CC(=O)O[C@H]1C/C(C)=C/CC/C(C)=C\C(=O)C[C@@]23C(=O)O[C@@H]([C@@H]1C(C)C)[C@@H]2CC(C)=C1CCC2=CCC[C@@](C)(OC2=O)[C@@H](O)CC/C(C)=C/[C@@H]13
- Activity [1]: Non-Toxic
